Source: ChEMBL document CHEMBL3526049 (Drug Metab Dispos, 2012)

Experiments:
Assay type in all cases: ADME, organism-based
[1] = Volume of distribution at steady state in wild-type Sprague-Dawley rat at 5 mg/kg, iv by LC-MS/MS analysis; design: dose 5 mg/kg, route intravenous; conditions: in vivo, read-out: Vdss
How it was run: (§1)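 Male Sprague-Dawley knockout rats or wild-type rats matched for age and weight, with femoral artery and vein cannulas. Crossover design: sulfasalazine 5 mg/kg iv bolus (water, pH 9–10) on day 0, then 20 mg/kg oral gavage (0.5% carboxymethyl cellulose in PBS, pH 7.4) on day 3. Arterial plasma collected 0–24 h. Sulfasalazine and sulfapyridine measured by LC-MS/MS; noncompartmental parameters; mean ± S.D., n = 4 to 8.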

[2] = Tmax in BCRP knockout Sprague-Dawley rat at 20 mg/kg, po by LC-MS/MS analysis; design: dose 20 mg/kg, route oral; conditions: in vivo
How it was run: (§2)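 Male Sprague-Dawley rats (knockout or wild type, matched for age and weight) with femoral artery and vein cannulas, recovered ≥2 days. In an i.v./oral crossover with a 3-day washout, sulfasalazine was given by oral gavage at 20 mg/kg in 0.5% carboxymethyl cellulose/PBS pH 7.4. Arterial plasma was sampled 0–24 h and analysed by LC-MS/MS (1–5000 ng/ml). Noncompartmental analysis; n = 4 to 8.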

[3] = AUC (infinity) in wild-type Sprague-Dawley rat at 20 mg/kg, po by LC-MS/MS analysis; design: time infinity, dose 20 mg/kg, route oral; conditions: plasma
How it was run: (§3)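 Male Sprague-Dawley knockout or age/weight-matched wild-type rats with femoral artery and vein cannulas. Crossover design: day 0 i.v. bolus 5 mg/kg sulfasalazine in water at pH 9–10, then day 3 gavage 20 mg/kg in 0.5% carboxymethyl cellulose/PBS pH 7.4. Arterial plasma was sampled to 24 h. Sulfasalazine and sulfapyridine were measured by LC-MS/MS (1–5000 ng/ml). Parameters are noncompartmental; n = 4–8, mean ± S.D.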

[4] = Half life in MDR1A knockout Sprague-Dawley rat at 20 mg/kg, po by LC-MS/MS analysis; design: dose 20 mg/kg, route oral; conditions: in vivo; how it was run: as §1
[5] = Cmax in wild-type Wistar rat at 5 mg/kg, po by LC-MS/MS analysis; design: dose 5 mg/kg, route oral; conditions: in vivo
[6] = AUC (infinity) in MRP2-deficient Wistar rat at 5 mg/kg, po by LC-MS/MS analysis; design: time infinity, dose 5 mg/kg, route oral; conditions: plasma
[7] = AUC (infinity) in wild-type Sprague-Dawley rat at 5 mg/kg, iv by LC-MS/MS analysis; design: time infinity, dose 5 mg/kg, route intravenous; conditions: plasma; how it was run: as §3
[8] = AUC (infinity) in MRP2-deficient Wistar rat at 5 mg/kg, iv by LC-MS/MS analysis; design: dose 5 mg/kg, route intravenous, time infinity; conditions: plasma
How it was run: (§4)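 Male Wistar wild-type or Mrp2-deficient TR⁻ rats with femoral artery and vein cannulas. Sulfasalazine was given as a 5 mg/kg i.v. bolus and as a 20 mg/kg oral dose. Arterial plasma was sampled to 24 h and analysed for parent and sulfapyridine by LC-MS/MS. Noncompartmental parameters; n = 3, mean ± S.D.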

[9] = Volume of distribution at steady state in MDR1A knockout Sprague-Dawley rat at 5 mg/kg, iv by LC-MS/MS analysis; design: dose 5 mg/kg, route intravenous; conditions: in vivo, read-out: Vdss; how it was run: as §1
[10] = AUC (infinity) in wild-type Wistar rat at 5 mg/kg, iv by LC-MS/MS analysis; design: time infinity, dose 5 mg/kg, route intravenous; conditions: plasma; how it was run: as §4
[11] = AUC (infinity) in BCRP knockout Sprague-Dawley rat at 20 mg/kg, po by LC-MS/MS analysis; design: time infinity, dose 20 mg/kg, route oral; conditions: plasma; how it was run: as §3
[12] = Half life in MRP2-deficient Wistar rat at 5 mg/kg, iv by LC-MS/MS analysis; design: dose 5 mg/kg, route intravenous; conditions: in vivo
How it was run: (§5)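 Male Wistar wild-type rats and Mrp2-deficient TR⁻ rats with femoral artery and vein cannulas. Sulfasalazine given as an iv bolus (5 mg/kg, water at pH 9–10) and by oral gavage, each followed by arterial plasma sampling over 24 h. Sulfasalazine and sulfapyridine measured by LC-MS/MS; noncompartmental parameters; mean ± S.D., n = 3.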

[13] = Clearance in MDR1A knockout Sprague-Dawley rat at 5 mg/kg, iv by LC-MS/MS analysis; design: dose 5 mg/kg, route intravenous; conditions: in vivo; how it was run: as §3
[14] = Clearance in wild-type Sprague-Dawley rat at 5 mg/kg, iv by LC-MS/MS analysis; design: dose 5 mg/kg, route intravenous; conditions: in vivo; how it was run: as §3
[15] = AUC (infinity) in MDR1A knockout Sprague-Dawley rat at 20 mg/kg, po by LC-MS/MS analysis; design: time infinity, dose 20 mg/kg, route oral; conditions: plasma; how it was run: as §3
[16] = Tmax in wild-type Sprague-Dawley rat at 20 mg/kg, po by LC-MS/MS analysis; design: dose 20 mg/kg, route oral; conditions: in vivo; how it was run: as §2
[17] = Tmax in wild-type Wistar rat at 5 mg/kg, po by LC-MS/MS analysis; design: dose 5 mg/kg, route oral; conditions: in vivo
[18] = Tmax in MRP2-deficient Wistar rat at 5 mg/kg, po by LC-MS/MS analysis; design: dose 5 mg/kg, route oral; conditions: in vivo
[19] = Clearance in BCRP knockout Sprague-Dawley rat at 5 mg/kg, iv by LC-MS/MS analysis; design: dose 5 mg/kg, route intravenous; conditions: in vivo; how it was run: as §3
[20] = Oral bioavailability in wild-type Sprague-Dawley rat at 20 mg/kg by LC-MS/MS analysis; conditions: in vivo; how it was run: as §1
[21] = Oral bioavailability in wild-type Wistar rat at 5 mg/kg by LC-MS/MS analysis; conditions: in vivo; how it was run: as §5
[22] = Half life in MRP2-deficient Wistar rat at 5 mg/kg, po by LC-MS/MS analysis; design: dose 5 mg/kg, route oral; conditions: in vivo; how it was run: as §5
[23] = AUC (infinity) in MRP2 knockout Sprague-Dawley rat at 5 mg/kg, iv by LC-MS/MS analysis; design: time infinity, dose 5 mg/kg, route intravenous; conditions: plasma; how it was run: as §3
[24] = Half life in wild-type Wistar rat at 5 mg/kg, po by LC-MS/MS analysis; design: dose 5 mg/kg, route oral; conditions: in vivo; how it was run: as §5
[25] = Volume of distribution at steady state in MRP2-deficient Wistar rat at 5 mg/kg, iv by LC-MS/MS analysis; design: dose 5 mg/kg, route intravenous; conditions: in vivo, read-out: Vdss; how it was run: as §5
[26] = Half life in MRP2 knockout Sprague-Dawley rat at 20 mg/kg, po by LC-MS/MS analysis; design: dose 20 mg/kg, route oral; conditions: in vivo; how it was run: as §1
[27] = Tmax in MRP2 knockout Sprague-Dawley rat at 20 mg/kg, po by LC-MS/MS analysis; design: dose 20 mg/kg, route oral; conditions: in vivo; how it was run: as §2
[28] = AUC (infinity) in BCRP knockout Sprague-Dawley rat at 5 mg/kg, iv by LC-MS/MS analysis; design: time infinity, dose 5 mg/kg, route intravenous; conditions: plasma; how it was run: as §3
[29] = AUC (infinity) in wild-type Wistar rat at 5 mg/kg, po by LC-MS/MS analysis; design: time infinity, dose 5 mg/kg, route oral; conditions: plasma
[30] = Half life in MRP2 knockout Sprague-Dawley rat at 5 mg/kg, iv by LC-MS/MS analysis; design: dose 5 mg/kg, route intravenous; conditions: in vivo; how it was run: as §1
[31] = Half life in MDR1A knockout Sprague-Dawley rat at 5 mg/kg, iv by LC-MS/MS analysis; design: dose 5 mg/kg, route intravenous; conditions: in vivo; how it was run: as §1
[32] = Volume of distribution at steady state in BCRP knockout Sprague-Dawley rat at 5 mg/kg, iv by LC-MS/MS analysis; design: dose 5 mg/kg, route intravenous; conditions: in vivo, read-out: Vdss; how it was run: as §1
[33] = Cmax in MRP2 knockout Sprague-Dawley rat at 20 mg/kg, po by LC-MS/MS analysis; design: dose 20 mg/kg, route oral; conditions: in vivo; how it was run: as §3
[34] = Cmax in wild-type Sprague-Dawley rat at 20 mg/kg, po by LC-MS/MS analysis; design: dose 20 mg/kg, route oral; conditions: in vivo; how it was run: as §3
[35] = Volume of distribution at steady state in wild-type Wistar rat at 5 mg/kg, iv by LC-MS/MS analysis; design: dose 5 mg/kg, route intravenous; conditions: in vivo, read-out: Vdss; how it was run: as §5
[36] = AUC (infinity) in MRP2 knockout Sprague-Dawley rat at 20 mg/kg, po by LC-MS/MS analysis; design: time infinity, dose 20 mg/kg, route oral; conditions: plasma; how it was run: as §3
[37] = Oral bioavailability in MRP2 knockout Sprague-Dawley rat at 20 mg/kg by LC-MS/MS analysis; conditions: in vivo; how it was run: as §1

SMILES: O=C(O)c1cc(/N=N/c2ccc(S(=O)(=O)Nc3ccccn3)cc2)ccc1O [SULFASALAZINE]
- Vd [1]: 0.168 L/kg
- Tmax [2]: 0.6 h
- AUC(0-inf) [3]: 562 ng·h/mL
- half-life [4]: 2.3 h
- Cmax [5]: 490 ng/mL
- AUC(0-inf) [6]: 462 ng·h/mL
- AUC(0-inf) [7]: 8400 ng·h/mL
- AUC(0-inf) [8]: 7730 ng·h/mL
- Vd [9]: 0.285 L/kg
- AUC(0-inf) [10]: 12300 ng·h/mL
- AUC(0-inf) [11]: 13100 ng·h/mL
- half-life [12]: 4 h
- clearance [13]: 13.5 mL/min/kg
- clearance [14]: 10.4 mL/min/kg
- AUC(0-inf) [15]: 711 ng·h/mL
- Tmax [16]: 0.25 h
- Tmax [17]: 0.5 h
- Tmax [18]: 0.25 h
- clearance [19]: 7.8 mL/min/kg
- bioavailability [20]: 1.4%
- bioavailability [21]: 3.8%
- half-life [22]: 2.3 h
- AUC(0-inf) [23]: 4320 ng·h/mL
- half-life [24]: 2.1 h
- Vd [25]: 0.839 L/kg
- half-life [26]: 3.8 h
- Tmax [27]: 0.25 h
- AUC(0-inf) [28]: 10700 ng·h/mL
- AUC(0-inf) [29]: 1810 ng·h/mL
- half-life [30]: 4.3 h
- half-life [31]: 1 h
- Vd [32]: 0.408 L/kg
- Cmax [33]: 320 ng/mL
- Cmax [34]: 185 ng/mL
- Vd [35]: 0.244 L/kg
- AUC(0-inf) [36]: 635 ng·h/mL
- bioavailability [37]: 4%
